# Screens deposited in PubChem by several laboratories.
# ROMK mod – modulates human ROMK potassium channel activity; hit rate 2% among 130,000; AID 1918; Tet-inducible ROMK, thallium flux fluorescence; actives lie on both sides; P48048; B-score at 10 µM;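 active = signal ratio slope over the read window, or its plate-corrected B-score, at least 3 SD from the plate mean, either direction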;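 note: B-score of the F/F0 ratio slope over 7 to 12 s after thallium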
# Target sequence (P48048 whole entry, looked up): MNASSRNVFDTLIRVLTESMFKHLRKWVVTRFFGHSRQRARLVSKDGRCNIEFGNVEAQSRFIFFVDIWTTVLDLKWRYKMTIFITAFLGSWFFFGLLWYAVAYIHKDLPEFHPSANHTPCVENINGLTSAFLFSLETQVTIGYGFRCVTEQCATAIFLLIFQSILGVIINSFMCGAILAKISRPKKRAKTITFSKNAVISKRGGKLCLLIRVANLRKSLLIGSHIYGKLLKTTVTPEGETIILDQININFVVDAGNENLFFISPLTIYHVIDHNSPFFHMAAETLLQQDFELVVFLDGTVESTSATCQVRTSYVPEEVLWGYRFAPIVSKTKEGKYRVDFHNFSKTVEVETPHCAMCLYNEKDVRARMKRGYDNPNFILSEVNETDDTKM
# KCC2 mod – modulates chloride dependent transport by human KCC2. KCC2 cells, thallium flux FluoZin-2 fluorescence. hit rate 2.2% among 190,000. B-score of Tl+ flux slope (higher = more flux/activation; lower = inhibition) at 10 µM. Q9H2X9;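 active = thallium flux slope and its plate-corrected score both differing from the plate sample mean at a set confidence after two filtering rounds, in either direction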;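 note: slope of fluorescence scaled to starting intensity during 10 to 20 s after thallium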
# Dynein transport – dynein cargo transport inhibition. z-score, hits read low. AID 1381. hit rate 0.47% among 220,000. 3617.4 mouse cells, GR-EGFP nuclear translocation imaging; test concentration mostly 20 µM; stimulated with dexamethasone, 1 µM; active compounds read low;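 active = plate z-score of nuclear minus cytoplasmic receptor signal below a set negative limit, without overly bright fluorescence or cell loss, cut at about -3.5 in these data, passing the limit was not always enough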;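 note: z-score of nuclear minus cytoplasmic ring GR-EGFP intensity difference per well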
#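 medium = tetracycline-free induction medium containing charcoal-stripped FBS | also added = 1.0 µM final dexamethasone stimulus | schedule = 48 h induction, 1 h compound, 30 min dex at 37 °C | technique = fixed, Hoechst-stained cells imaged at 10x for EGFP | measure = GR-EGFP nuclear translocation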
# Redox H2O2 prof – compounds producing H2O2 with reducing agent – biochemical, NIH compound library profiling, artefact control for MLSCN library redox annotation, primary screen | DTT-dependent redox cycling H2O2, phenol red/HRP absorbance; 100% = 100 µM peroxide control, 0% = buffer | activation, % at 10 µM | hit rate 0.03% among 200,000 | AID 878;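 active = activation of at least 50% relative to the plate's high and low controls in the primary single-dose screen; inactive = activation below 50%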;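 note: compound incubated with DTT at 0.8 mM final as the reducing agent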
# Autophagy mod – alters autophagy in cells. MEF GFP-LC3 puncta imaging; test concentration mostly 10 µM. calls only at 10 µM (by protocol). hit rate 0.98% among 190,000. AID 463193;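 active = percentage of spot-positive cells more than 3 SD above its plate mean, without a fluorescence outlier flag or 80% toxicity; inconclusive = no clear call, values can overlap the other calls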;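 note: spot-positive cell cutoff set from DMSO-treated cells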
# KCC2 sec1 – confirmation of human KCC2 transport modulators; shares compounds with KCC2 mod; hit rate 15% among 3,700; normalised thallium flux (F/F0 slope) at 10 µM; HEK293-KCC2, thallium flux, FluoZin2 fluorescence; active compounds read high;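 active = thallium flux slope above the same plate's solvent-only control mean plus 3 SD; inconclusive = the two replicate wells disagree; inactive = no significant difference from solvent-only control wells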
# KCC2 bumet counter – thallium flux persisting under bumetanide in KCC2 cells, counter-screen secondary assay; shares compounds with KCC2 mod; HEK293-KCC2 + bumetanide/ouabain, thallium flux FluoZin2; active compounds read high; normalized thallium flux at 10 µM; hit rate 49% among 3,700;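 active = thallium entry rate above the same plate's blocked-transporter control wells by more than 3 SD; inconclusive = the two repeat wells disagree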;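 note: raw slope of fluorescence over initial fluorescence between 10 and 20 s after thallium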
# KCC2 secondary2 – confirmation of human KCC2 transport modulators; shares compounds with KCC2 mod; HEK293-KCC2, thallium flux FluoZin2 fluorescence; actives lie on both sides; F/F0 rise rate, 10–20 s post-thallium; normalized thallium flux at 10 µM; hit rate 23% among 3,700; AID 1715;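 active = thallium flux slope more than 3 SD above or below the plate's solvent-only control mean, mostly below; inconclusive = the two repeat wells disagreed; inactive = no significant shift from solvent-only controls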;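 note: raw slope with 0.1% DMSO as baseline and bumetanide as block control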
# HEK293 Tl flux – counter-screen for KCC2 modulators: effect in parental HEK293 cells | shares compounds with KCC2 mod | thallium flux FluoZin2, ouabain; baseline-ratio fluorescence slope, 10–20 s after thallium | thallium flux rate (normalised fluorescence) at 10 µM | hit rate 46% among 3,700 | AID 1716;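 active = thallium flux rate significantly above the same plate's solvent-only control wells, beyond their mean plus 3 SD; inconclusive = the two replicate wells gave conflicting results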
# KCC2 ouabain – modulates human KCC2 on retest with ouabain; shares compounds with KCC2 mod; HEK293-KCC2, thallium flux FluoZin2 fluorescence; bidirectional: low = inhibitor, high = activator; raw Tl+ flux slope (below DMSO = inhibition, above = activation) at 10 µM; hit rate 48% among 3,700; AID 1717;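 active = thallium flux slope beyond 3 SD from same-plate DMSO control mean in most replicates, usually higher, sometimes lower; inconclusive = repeat tests gave conflicting results; inactive = no significant difference from controls in most replicates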;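 note: slope of initial-normalized fluorescence between seconds 10 and 20 after thallium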
# HEK293 Tl flux2 – counter-screen for KCC2 modulators: effect in parental HEK293 cells; shares compounds with KCC2 mod; thallium flux FluoZin-2 fluorescence slope; thallium flux slope at 10 µM; hit rate 33% among 3,700;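 active = thallium flux slope above the same plate's solvent-control mean plus 3 SD in both duplicate wells; inconclusive = duplicate wells that disagreed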;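 note: run without ouabain in cells lacking the KCC2 cotransporter; slope of fluorescence scaled to its starting value between 10 and 20 s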
# * marks the source's active call; other numbers are inactive results; i = inactive; ? = inconclusive; . = no result given. Only some compounds are listed: those with a hit (about 4.1% of all), similar ones and a draw of the others.
SMILES,ROMK mod,KCC2 mod,Dynein transport,Redox H2O2 prof,Autophagy mod,KCC2 sec1,KCC2 bumet counter,KCC2 secondary2,HEK293 Tl flux,KCC2 ouabain,HEK293 Tl flux2
Cc1ccc(NC(=O)CC(NCC2CCCO2)C(=O)O)cc1C (stereo unspecified),-0.6,0.84,0.22,-1,i,.,.,.,.,.,.
C#CC(C)(CC)NC(=O)c1cc2nc(C3CC3)cc(C(F)(F)F)n2n1 (stereo unspecified),-1,-0.69,1.1,0,i,.,.,.,.,.,.
COC(=O)c1ccc(-c2nn(C)c(=O)c3ccccc23)cc1,.,0.063,0.055,0,.,.,.,.,.,.,.
COc1ccc(C)cc1NC(=O)CN(C)S(=O)(=O)c1cnc[nH]1,0.12,.,1.2,0,i,0.01,0.0072,0.035,0.0077,0.023,?
Cc1ccc(-c2n[nH]c(=S)n2/N=C/c2cccn2C)cc1,.,5.2*,-0.1,2,i,0.012,0.031*,0.034,0.0093*,0.026,0.011*
N#CC1=C(N)NC(SCc2ccccc2)=C(C#N)C12CCCCC2,.,-3.2*,-0.13,1,i,0.0057,0.0046,?,0.0072,0.017,0.011
Cc1nn(-c2ccc(F)cc2)c(C)c1NS(=O)(=O)c1ccc2ccccc2c1,.,-7.2*,-0.95,0,i,0.0053,?,0.022*,0.007,?,0.011
CC(C)(C)C(=O)NC(=S)NNC(=O)c1ccc(Cl)cc1Cl,-0.53,38*,-0.84,2,i,0.031*,0.05*,0.039,0.053*,0.058*,0.017*
O=C(CSc1nc(-c2ccc(F)cc2)nc2ccc(F)cc12)Nc1cccc(C(=O)O)c1,0.18,-0.62,0.43,1,i,.,.,.,.,.,.
CN1C(=O)/C(=C/c2cc3c(cc2Br)OCO3)NC1=S,1.4,7.1*,-0.42,0,i,?,0.023*,0.033,0.013*,0.031*,0.011
Cc1nc(C/C(=N\N)c2ccc(O)cc2O)cs1,0.36,-0.67,0.31,-1,i,.,.,.,.,.,.
COc1ccc2nc(NC(=O)CSc3nnc(-c4ccoc4C)n3C)sc2c1,.,-3.8*,0.11,0,i,0.0074,?,0.032,0.0043,0.015*,0.011
CSc1ccc(Cl)c(C(=O)NCCOc2ccccc2)c1,-2,-2,-0.047,-4,i,.,.,.,.,.,.
O=C(/C=C/c1cccc2ccccc12)N1CCOCC1,.,-0.58,0.13,.,.,.,.,.,.,.,.
Cn1nc(C(F)(F)F)c(-c2cccc(C(F)(F)F)c2)c1NC(=O)Nc1ccc(F)cc1,.,0.84,2,.,.,.,.,.,.,.,.
COc1ccc(S(=O)(=O)N(CCC(=O)O)Cc2ccccc2)cc1,0.39,-3.7*,-0.33,0,i,0.0075,0.0047,0.022*,0.0073,0.015*,0.01
Cc1ccc(C2=NNC(c3cccc(F)c3)S2)cc1 (stereo unspecified),0.99,10*,0.46,0,i,0.0062,?,0.03,0.0085,0.02,?
CCc1c(C)sc(NC(=O)c2cc(C3CC3)on2)c1C#N,.,3.7*,-0.97,-1,i,0.008,0.012*,0.029,0.011*,0.022,0.012*
Cc1[nH]n(-c2ccccc2)c(=O)c1/C=N/N(c1ccccc1)c1ccccc1,1.3,68*,-0.65,0,i,?,0.11*,0.072*,0.063*,0.088*,0.061*
COC(=O)[C@@H](NC(=O)O[C@@H]1C(=O)c2ccc(OC)cc2O[C@H]1c1cccc(C(F)(F)F)c1)C(C)C,-0.61,5.6*,0.74,1,i,0.0064,0.011*,0.031,0.015*,?,0.013*
S=c1nc(-c2ccccc2)oc2c1CCCC2,.,5.3*,-0.98,-4,i,0.0084,0.045*,0.032,0.012*,?,0.013*
FC(F)(F)c1ccc(Cl)c(NC(=S)N/N=C/c2ccccc2C(F)(F)F)c1,0.63,4.9*,-0.014,0,i,0.0073,0.014*,?,0.014*,?,0.013*
CCOc1ccc(NC(=O)C(Cc2ccccc2)N2C(=O)c3cccc4cccc(c34)C2=O)cc1 (stereo unspecified),0.15,0.041,-0.59,1,i,.,.,.,.,.,.
Cc1ccc(C(=O)NCC(=O)OCC(=O)NC(C)c2ccccc2)s1 (stereo unspecified),-0.6,-0.62,-1.1,-2,i,.,.,.,.,.,.
S=c1[nH]nc(-c2cccs2)n1/N=C/c1cn(-c2ccccc2)nc1-c1cccs1,0.11,-0.3,-0.57,.,.,.,.,.,.,.,.
SMILES,ROMK mod,KCC2 mod,Dynein transport,Redox H2O2 prof,Autophagy mod,KCC2 sec1,KCC2 bumet counter,KCC2 secondary2,HEK293 Tl flux,KCC2 ouabain,HEK293 Tl flux2
COc1ccc(S(=O)(=O)N2CCNC(=O)C2)cc1Br,0.1,0.9,-1.2,-1,i,.,.,.,.,.,.
CCC(C)(C)C(=O)Nc1cc([N+](=O)[O-])ccc1Cl,-0.018,-0.074,1.8,-1,i,.,.,.,.,.,.
CCOc1cc(CNn2nnnc2N)cc(Cl)c1OCC(=O)NC(C)(C)C,.,-0.029,-1.2,3,i,0.006,0.0042,0.029,0.0077,0.017,0.01
O=C(CSc1nc2ccccc2s1)Nc1ncccn1,.,0.74,-0.31,-2,i,.,.,.,.,.,.
O=C(OCC(=O)N1CCN(C(=O)c2ccco2)CC1)c1sc2ccccc2c1Cl,.,-4*,-0.97,-1,i,0.0066,?,?,0.0084,0.018,0.012
Cc1nc(NC(=O)CSc2nnc(N)s2)c(Cl)cc1Cl,0.58,0.32,0.097,-1,i,.,.,.,.,.,.
CC1CCCC(C)N1C(=C(Cl)Cl)C(=C1SCCS1)[N+](=O)[O-] (stereo unspecified),0.33,-0.014,0.13,0,i,.,.,.,.,.,.
CCOC(=O)CSc1ccc2ccccc2n1,-0.15,-0.97,1.1,-2,i,.,.,.,.,.,.
CN(CC(=O)N1CC(=O)N(CCc2ccccc2)C(=O)C1)S(=O)(=O)c1cccc2nsnc12,.,-4*,-0.77,0,i,0.0058,0.0056*,?,0.0085,?,0.012
Cc1ccc(C=Nc2ccccc2C(N)=O)s1,.,-0.014,-0.42,1,i,.,.,.,.,.,.
CC(NC(=O)C12CC3CC(CC(C3)C1)C2)C(=O)N/N=C/C1=C(N2CCOCC2)C(=C\c2cccc([N+](=O)[O-])c2)/CC1 (stereo unspecified),.,1.9,0.094,0,i,.,.,.,.,.,.
COc1ccc2oc(C(=O)CCC(=O)O)c(N)c2c1,.,.,0.44,-1,i,.,.,.,.,.,.
O=C(O)c1ccn2c(C(=O)c3ccccc3)c(-c3ccccc3)cc2c1,.,-3.2,0.038,.,.,.,.,.,.,.,.
